Test results: ChEMBL document CHEMBL4513216, “Probing the Open Global Health Chemical Diversity Library for Multistage-Active Starting Points for Next-Generation Antimalarials” (ACS Infect Dis, 2020)

Assay: Toxicity liver stage against HepG2, at 10uM
Assay type: cell-based
Design: test concentration 10 uM, cell line HepG2-A16-CD81EGFP
Conditions: human, HepG2-A16-CD81EGFP cells; read-out: INHIBITION
Outline: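 Uninfected HepG2-A16-CD81EGFP cells, 3 × 10^3 per well, 1536-well, plated on prespotted compound at 10 μM final, parasite-free screening media added to match infected plates; puromycin 10 μM positive, DMSO 0.5% negative; run in parallel with 48 h PbLuc assay at 37 °C, 5% CO2; viability by CellTiter-Glo luminescence, normalized to controls.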

SMILES	cytotoxicity at 10 µM
O=C(Cc1ccccc1)N1CCn2cc(Cn3cncn3)nc2C1	-137%
Cc1ccc(C2CCCN2Cc2nc(-c3ccco3)no2)cc1 (stereo unspecified)	26.1%
CN(Cc1ccco1)Cc1ccccc1CNC(=O)c1ccncc1	-9.87%
COC(=O)CCn1ccc(=O)c2ccccc21	-6.84%
CC(C)C1CN(c2ncc(F)cn2)CCC(=O)N1Cc1ccc(F)cc1 (stereo unspecified)	16.9%
Cc1n[nH]c(C2CN(CC(=O)NCc3cccs3)CCO2)n1 (stereo unspecified)	-4.13%
Cc1cnn(CC2CCCN2C(=O)c2ccc(Cl)cc2F)c1 (stereo unspecified)	-19%
O=C(NCC(F)(F)F)C1CCC(=O)N(C2CCCC2)C1 (stereo unspecified)	-8.77%
CC1CN(C)CCN1C(=O)c1cnc2c(cnn2C2CCCC2)c1 (stereo unspecified)	-12.8%
CN(C)C(=O)Cc1ccccc1NCc1cccc2cccnc12	-1.81%
CCN(CC)C1CCN(C(=O)c2cc3cc(C)cc(C)c3nc2C)CC1	0.199%
C[C@@H]1CN(C(=O)Nc2cccc(OC(F)F)c2)CC(C(N)=O)O1 (stereo partly specified)	5.52%
COc1cccc(-c2c[nH]c(C)n2)c1F	-3.29%
Cc1noc(C2CCN(C(=O)c3cccs3)CC2)n1	-1.22%
COc1ccc(S(=O)(=O)NC(=O)COC2CCCC2)cc1	-2.55%
O=C(NCc1cc[nH]n1)N1CCCCC(N2CCCC2)C1 (stereo unspecified)	-11.5%
CCN(CC)C(=O)CSc1nc2nc(C)ccc2o1	5.73%
Cc1ccc(CNC(=O)C2c3c(ncn3C(C)C)CCN2S(C)(=O)=O)o1 (stereo unspecified)	-13.7%
c1cc2c(cc1CN(Cc1nc(C3CC3)no1)C1CCCC1)OCO2	-10.6%
CS(=O)(=O)CCCN1CCSCC1c1ccc(Cl)cc1 (stereo unspecified)	-14.5%
Cc1c(C(=O)NCC(C)C)nnn1-c1cccc2c1CCN(C)C2	-7.69%
COc1cc(C2SCC(=O)Nc3[nH]ncc32)cc2c1OCO2 (stereo unspecified)	5.28%
CCOCCCNCc1cc2c(C)cc(C)cc2n2c(=O)n(C)nc12	-4%

SMILES	cytotoxicity at 10 µM
O=C(c1ccccc1)N1CCC2(CC1)CNc1c(F)cccc12	7.33%
CC(C)c1cc(C(=O)N2CCCC3(CCNC3)C2)no1 (stereo unspecified)	5.28%
CNC(=O)[C@@H]1C[C@H]2CN(C(=O)c3ccco3)C[C@H]2N1C(C)C	-1.84%
Cc1c(C(C)NC(=O)C2CCCCC2)cnn1C (stereo unspecified)	-4.79%
O=C(c1ccncc1F)N1CCc2onc(COc3cccnc3)c2C1	-70.6%
COc1ccccc1CNC(=O)C[S+]([O-])Cc1cc(C)on1 (stereo unspecified)	-4.92%
O=C(C1CCCN1S(=O)(=O)C1CCCC1)N1CCSCC1 (stereo unspecified)	4.71%
Cc1cc(-c2nn3c(C4CCC4)nnc3s2)on1	-5.65%
Cc1ccc2c(-c3nc4c([nH]3)CCNC4C(=O)O)cccc2n1 (stereo unspecified)	-3.15%
CCc1nc2n(n1)CCCC2NC(=O)Nc1ccc(SC)c(F)c1 (stereo unspecified)	5.08%
CCN1CC2(CC1=O)CN(C(=O)c1ccco1)CCN(C(=O)N(C)C)C2 (stereo unspecified)	-8.37%
Cc1ccc(CN2CC[C@H]3C[C@H](C(=O)N4CCCO4)O[C@@H]3C2)o1	7.11%
CCN(CC)C(=O)[C@@H]1C[C@@H](NC(=O)c2ccoc2)CN1C	2.37%
Cc1ccc(CNC(=O)c2c[nH]nc2NC(=O)COCC2CC2)cc1	3.58%
Cc1cc(N(C)C)nc(N2CCn3c(nnc3C3CC3)C2)n1	0.485%
O=C1CSC(c2cccs2)c2cnn(C3CCCC3)c2N1 (stereo unspecified)	5.99%
CC(C)c1nccn1C1CCCN(C(=O)c2nccnc2N)C1 (stereo unspecified)	0.0264%
Cc1nsc(NC2CCOC3(CCCC3)C2)n1 (stereo unspecified)	8.85%
O=C(C[S+]([O-])Cc1ccc(F)cc1Cl)N1CCc2sccc2C1 (stereo unspecified)	-2.22%
CCc1ccccc1CNC(=O)CCc1cnn(C)c1	-3.09%
CC(C)c1nc(C2CCCN2C(=O)CCn2cncn2)no1 (stereo unspecified)	-2.38%
N#Cc1cn[nH]c1NCc1cc(I)cc(I)c1O	1.11%
Cc1cccc(C(C(=O)NCCc2nc(C)cc(=O)[nH]2)N(C)C)c1 (stereo unspecified)	-6.24%

SMILES	cytotoxicity at 10 µM
COCc1ccc(C(=O)N2CCc3c(ncnc3N3CCOCC3)C2)o1	-2.17%
CNC(=O)[C@@H]1C[C@H]2CN(C(=O)c3ccco3)C[C@H]2N1C	-2.85%
O=C(NCCc1ccccc1)c1cn(CCNCc2cccnc2)nn1	-2.68%
COCc1cc(CNC(=O)c2c(O)cccc2O)n[nH]1	-6.93%
COc1ccc(NC(=O)c2ccoc2C)c(N2CCN(C(C)=O)CC2)n1	-9.09%
Cn1ncc2c1C(COCC1CC1)CN(Cc1cccnc1)C2 (stereo unspecified)	11.4%
N#Cc1nc(COc2ccc3c(c2)OCO3)oc1N1CCCCCC1	-34.6%
Cc1cccc(CN2CCn3c(COc4ncccn4)nnc3C2)n1	-1.35%
COc1cc(C(=O)NCC2(N(C)C)CCN(C)CC2)c2ccccc2n1	-0.356%
CNC(=O)[C@@H]1C[C@@H](NC(=O)c2cn(C)nc2C)CN1Cc1sccc1C	-5.58%
O=C1NC2(CCN(C(=O)c3ccccc3)CC2)CC1c1cccnc1 (stereo unspecified)	-10.9%
CCOC(=O)Cc1csc(NC(=O)c2cc(=O)c(OC)c[nH]2)n1	-43.8%
CCN(CC)C(=O)[C@@H]1C[C@@H](NC(=O)c2cccn2C2CC2)CN1C	-5.94%
COCC(=O)NCc1cnc(C)nc1-c1cn(C)c2ccc(OC)cc12	11.9%
COCCN1C[C@@H]2CC[C@H]1CN(Cc1ccc3ccccc3n1)C2	-11.3%
CCCSCC(=O)N1C[C@@H]2CC[C@H]1CN(Cc1cccnc1)C2	1.64%
Cn1cccc1C(O)CNC(=O)c1ccc2nsnc2c1 (stereo unspecified)	4.4%
CS(=O)(=O)NCCC(=O)N1CCN(S(=O)(=O)c2ccc(Br)cc2)CC1	-29.6%
CC(C)c1nc2c(n1C)CCN(CC(=O)Nc1nncs1)C2	-10.1%
COCCN(Cc1ccncc1)C(=O)CCSCc1ccc(F)cc1	0.807%
CCCc1ccc(CN2CCC3(CC2)CNC(=O)C3)o1	-3.71%
Cc1ccc(CN2CC[C@@H](N3CCOCC3)[C@@H]2Cc2cccnc2)o1	9.55%
CN(C(=O)Cn1nc(-c2cccs2)ccc1=O)C1CCS(=O)(=O)C1 (stereo unspecified)	7.36%

SMILES	cytotoxicity at 10 µM
CC(C)CCNC(=O)c1ccc(-n2cnc3ccccc3c2=O)cc1	-6.17%
CC1CCCCN1S(=O)(=O)NCc1cccnc1OC1CCCC1 (stereo unspecified)	-89.8%
O=C1COc2ccc(C(=O)NS(=O)(=O)c3ccc(F)cc3F)cc2N1	-4.72%
CC(=O)N1CCOC(c2cncc(CCC(=O)N(C)C)n2)C1 (stereo unspecified)	-0.197%
CCC(C)N(Cc1sccc1C)C(=O)c1cnc[nH]1 (stereo unspecified)	5.55%
O=C(O)CC(NC(=O)c1ccccc1OC(F)F)c1cccs1 (stereo unspecified)	-10.8%
Cn1cccc1CNC(=O)CCCc1nnc2ccccn12	-5.77%
Cc1cc(C)c2c(NCC3(O)CCCCC3)ncnc2n1	-7.13%
CCCn1nccc1NC(=O)CN1CCCC1Cn1cc(C)cn1 (stereo unspecified)	-8.09%
Cc1ccc(N2CC[C@H]3O[C@@H](C(=O)NCc4ccco4)CC[C@H]32)nn1	2.03%
CC(C)C(=O)NCc1cc(Br)ccc1F	-3.98%
Cc1nc(Nc2ccc(Cl)cn2)sc1C(=O)NCCCN1CCCCC1	1.66%
CC(=O)c1ccc(NC(=O)NC(C(=O)N(C)C)C(C)C)cc1 (stereo unspecified)	-5.55%
CCC1CN(C)c2ccccc2CN1C(=O)Nc1cccc(F)c1 (stereo unspecified)	5.9%
O=C(c1cscn1)N1CCC2(CCN(Cc3nccs3)C2)CC1	1.8%
CC(=O)c1ccc(C(=O)N2CCCCC2c2nc[nH]n2)cc1 (stereo unspecified)	-5.3%
CCc1ncnc2c1CCN(c1ncc(F)cn1)CC2	7.86%
CN(Cc1ccco1)C(=O)c1cccc(N2CCCC2=O)c1	-4.5%
COc1ccc(CN2CCc3c(CNC(=O)CC#N)nn(C)c3C2)cc1	9.67%
Cc1nc(N2CCCC2)nc2c1CN(C(=O)c1ccco1)CC2	5.29%
O=C(c1n[nH]c2c1CCN(Cc1nccs1)C2)N1CCCC1	-10.7%
Clc1nc2ccccn2c1CNCC1CN(C2CC2)CCO1 (stereo unspecified)	-3.06%
O=S1(=O)CCC(N(Cc2nc3ccccc3o2)Cc2cccs2)C1 (stereo unspecified)	-3.08%

SMILES	cytotoxicity at 10 µM
CC(=O)N1N=C(c2ccccc2)OC1C(=O)NCCc1cccc(Cl)c1 (stereo unspecified)	2.82%
Oc1ccccc1N1CCN(c2ncnc3sc4c(c23)CCNC4)CC1	4.36%
O=C1[C@H]2CN(Cc3ccco3)C[C@H]2CN1c1cncnc1	-3.64%
CC(C)N1CCCC(Cc2cncc(Br)c2)CC1 (stereo unspecified)	-7.5%
Cc1ccc(CN2CCC3(CC2)OC(C(=O)N(C)C)c2ccccc23)o1 (stereo unspecified)	4.34%
CCN(Cc1ccc(C)o1)C(=O)C(C)n1ccnc1C(C)C (stereo unspecified)	7.66%
CNc1ccnc(NCCC(=O)Nc2ccccc2OC)n1	-1.62%
O=C(NCC1CC1)[C@H]1C[C@@H]2CCN(Cc3nccs3)C[C@@H]2O1	-1.7%
CNC(=O)C1CN(C(C)C)CCN1c1nc(C)cc(C)n1 (stereo unspecified)	-10.4%
CCc1nc(CC)n(CC(=O)N(CC)CC)n1	3.1%
COCCCNC(=O)c1cc(C(C)C)nc(N2CCCC2)n1	6.5%
CN(Cc1ccncn1)C(=O)c1cccc(CCC(C)(C)O)c1	-4.27%
CN(C)C(=O)CN1CC[C@]2(CN(CC3CC3)C[C@H]2c2ccccc2)C1=O	1.46%
COc1cc(C(N)=O)c(N(C)S(C)(=O)=O)cc1OC	-7.39%
CCN(Cc1cc(F)ccc1Cl)C1CCS(=O)(=O)C1 (stereo unspecified)	5.29%
CC(C)(C)[S+]([O-])CCNC(=O)c1ccc(Cl)c2cccnc12 (stereo unspecified)	-44.5%
CC(=O)Nc1ncc(S(=O)(=O)Nc2cccc(C)c2)s1	7.63%
CCc1n[nH]c(C(=O)N2CCC3(CCCN(CCOC)C3=O)C2)c1C (stereo unspecified)	6.38%
CCN1CCC(CNC(=O)C2(c3cccc(C)c3)CC2)C1 (stereo unspecified)	1.42%
